Data reported in ChEMBL document CHEMBL1153878, “Hansch analysis of veratric acid derivatives as antimicrobial agents” (2009).
Converted amounts (≈) assume the structure as drawn.

Legend:
Type in all cases: functional
Staphylococcus aureus = test: Antibacterial activity against Staphylococcus aureus MTCC 1430 by serial dilution method; set-up: -logMIC: scale not given here; conditions: for MIC: Staphylococcus aureus, MTCC 1430, read-out: MIC
In short: (§1)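 Tube serial dilution in 1 ml sterile double strength nutrient broth I.P., test range […] per ml. Inoculum: […] of a saline suspension at 10⁵ cfu/ml from a fresh 24-h culture, grown in double strength nutrient broth at 37 ± 1 °C. […] Exact MIC refined by further dilution of the stock.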

Bacillus subtilis = test: Antibacterial activity against Bacillus subtilis MTCC 2423 by serial dilution method; set-up: -logMIC: unit not given here; conditions: for MIC: Bacillus subtilis, MTCC 2423, read-out: MIC; in short: as §1
Escherichia coli = test: Antibacterial activity against Escherichia coli MTCC 739 by serial dilution method; set-up: -logMIC: scale not given here; conditions: for MIC: Escherichia coli, MTCC 739, read-out: MIC; in short: as §1
Candida albicans = test: Antifungal activity against Candida albicans MTCC 227 by serial dilution method; set-up: -logMIC: unit not given here; conditions: for MIC: Candida albicans, MTCC 227, read-out: MIC
Aspergillus niger = test: Antifungal activity against Aspergillus niger MTCC 2425 by serial dilution method; set-up: -logMIC: scale not given here; conditions: for MIC: Aspergillus niger, MTCC 2425, read-out: MIC

Q: Which results are given for `CCCCCCCOC(=O)c1ccc(OC)c(OC)c1`?
A: -logMIC (Staphylococcus aureus): 1.25; MIC (Staphylococcus aureus): 16 µg/mL (≈ 57.1 µM); -logMIC (Bacillus subtilis): 1.35; MIC (Bacillus subtilis): 12.5 µg/mL (≈ 44.6 µM); -logMIC (Escherichia coli): 1.3; MIC (Escherichia coli): 14 µg/mL (≈ 49.9 µM); -logMIC (Candida albicans): 1.25; MIC (Candida albicans): 16 µg/mL (≈ 57.1 µM); -logMIC (Aspergillus niger): 1.37; MIC (Aspergillus niger): 12 µg/mL (≈ 42.8 µM)

Q: How did the “-logMIC” value (Staphylococcus aureus) turn out when `COc1ccc(C(=O)Nc2cccc(Cl)c2)cc1OC` was run?
A: 1.17

Q: What about the MIC (Staphylococcus aureus) of the same compound?
A: 20 µg/mL (≈ 68.6 µM)

Q: And the “-logMIC” value (Bacillus subtilis)?
A: 1.39

Q: And the MIC (Bacillus subtilis)?
A: 12 µg/mL (≈ 41.1 µM)

Q: What about the “-logMIC” value (Escherichia coli) of the same compound?
A: 1.23

Q: What about the MIC (Escherichia coli) of the same compound?
A: 17 µg/mL (≈ 58.3 µM)

Q: What about the “-logMIC” value (Candida albicans) of the same compound?
A: 1.29

Q: And the MIC (Candida albicans)?
A: 15 µg/mL (≈ 51.4 µM)

Q: What about the “-logMIC” value (Aspergillus niger) of the same compound?
A: 1.32

Q: What about the MIC (Aspergillus niger) of the same compound?
A: 14 µg/mL (≈ 48 µM)

Q: `COc1ccc(C(=O)N2CCOCC2)cc1OC` was tested. Which “-logMIC” value (Staphylococcus aureus) did it give?
A: 1.08

Q: And the MIC (Staphylococcus aureus)?
A: 21 µg/mL (≈ 83.6 µM)

Q: What about the “-logMIC” value (Bacillus subtilis) of the same compound?
A: 1.28

Q: What about the MIC (Bacillus subtilis) of the same compound?
A: 13 µg/mL (≈ 51.7 µM)

Q: And the “-logMIC” value (Escherichia coli)?
A: 1.17

Q: And the MIC (Escherichia coli)?
A: 17 µg/mL (≈ 67.7 µM)

Q: What about the “-logMIC” value (Candida albicans) of the same compound?
A: 1.37

Q: What about the MIC (Candida albicans) of the same compound?
A: 11 µg/mL (≈ 43.8 µM)

Q: And the “-logMIC” value (Aspergillus niger)?
A: 1.33

Q: What about the MIC (Aspergillus niger) of the same compound?
A: 12 µg/mL (≈ 47.8 µM)

Q: Which results are given for `COc1ccc(C(=O)NCCO)cc1OC`?
A: -logMIC (Staphylococcus aureus): 1.04; MIC (Staphylococcus aureus): 21 µg/mL (≈ 93.2 µM); -logMIC (Bacillus subtilis): 1.18; MIC (Bacillus subtilis): 15 µg/mL (≈ 66.6 µM); -logMIC (Escherichia coli): 1.08; MIC (Escherichia coli): 19 µg/mL (≈ 84.4 µM); -logMIC (Candida albicans): 1.29; MIC (Candida albicans): 11.5 µg/mL (≈ 51.1 µM); -logMIC (Aspergillus niger): 1.29; MIC (Aspergillus niger): 11.5 µg/mL (≈ 51.1 µM)

Q: For `COc1ccc(C(=O)Nc2cccc(C)c2)cc1OC`, which “-logMIC” value (Staphylococcus aureus) is on record?
A: 1.2

Q: What about the MIC (Staphylococcus aureus) of the same compound?
A: 17 µg/mL (≈ 62.7 µM)

Q: And the “-logMIC” value (Bacillus subtilis)?
A: 1.31

Q: What about the MIC (Bacillus subtilis) of the same compound?
A: 13 µg/mL (≈ 47.9 µM)

Q: And the “-logMIC” value (Escherichia coli)?
A: 1.2

Q: And the MIC (Escherichia coli)?
A: 17 µg/mL (≈ 62.7 µM)

Q: And the “-logMIC” value (Candida albicans)?
A: 1.42

Q: What about the MIC (Candida albicans) of the same compound?
A: 10 µg/mL (≈ 36.9 µM)

Q: What about the “-logMIC” value (Aspergillus niger) of the same compound?
A: 1.35

Q: And the MIC (Aspergillus niger)?
A: 12.5 µg/mL (≈ 46.1 µM)

Q: How did the “-logMIC” value (Staphylococcus aureus) turn out when `COc1ccc(C(=O)Nc2cccc(O)c2)cc1OC` was run?
A: 1.2

Q: What about the MIC (Staphylococcus aureus) of the same compound?
A: 17 µg/mL (≈ 62.2 µM)

Q: What about the “-logMIC” value (Bacillus subtilis) of the same compound?
A: 1.26

Q: And the MIC (Bacillus subtilis)?
A: 15 µg/mL (≈ 54.9 µM)

Q: And the “-logMIC” value (Escherichia coli)?
A: 1.16

Q: What about the MIC (Escherichia coli) of the same compound?
A: 19 µg/mL (≈ 69.5 µM)

Q: And the “-logMIC” value (Candida albicans)?
A: 1.36

Q: What about the MIC (Candida albicans) of the same compound?
A: 12 µg/mL (≈ 43.9 µM)

Q: And the “-logMIC” value (Aspergillus niger)?
A: 1.36

Q: What about the MIC (Aspergillus niger) of the same compound?
A: 12 µg/mL (≈ 43.9 µM)

Q: Which “-logMIC” value (Staphylococcus aureus) does the source give for `COc1ccc(C(=O)O)cc1OC` [VERATRIC ACID] here?
A: 1.01

Q: And the MIC (Staphylococcus aureus)?
A: 18 µg/mL (≈ 98.8 µM)

Q: What about the “-logMIC” value (Bacillus subtilis) of the same compound?
A: 1.31

Q: What about the MIC (Bacillus subtilis) of the same compound?
A: 9 µg/mL (≈ 49.4 µM)

Q: And the “-logMIC” value (Escherichia coli)?
A: 1.06

Q: And the MIC (Escherichia coli)?
A: 16 µg/mL (≈ 87.8 µM)

Q: And the “-logMIC” value (Candida albicans)?
A: 1.22

Q: And the MIC (Candida albicans)?
A: 11 µg/mL (≈ 60.4 µM)

Q: And the “-logMIC” value (Aspergillus niger)?
A: 1.11

Q: What about the MIC (Aspergillus niger) of the same compound?
A: 14 µg/mL (≈ 76.8 µM)

Q: How did the “-logMIC” value (Staphylococcus aureus) turn out when `COc1ccccc1NC(=O)c1ccc(OC)c(OC)c1` was run?
A: 1.23

Q: What about the MIC (Staphylococcus aureus) of the same compound?
A: 17 µg/mL (≈ 59.2 µM)

Q: And the “-logMIC” value (Bacillus subtilis)?
A: 1.34

Q: And the MIC (Bacillus subtilis)?
A: 13 µg/mL (≈ 45.2 µM)

Q: What about the “-logMIC” value (Escherichia coli) of the same compound?
A: 1.23

Q: And the MIC (Escherichia coli)?
A: 17 µg/mL (≈ 59.2 µM)

Q: What about the “-logMIC” value (Candida albicans) of the same compound?
A: 1.29

Q: What about the MIC (Candida albicans) of the same compound?
A: 15 µg/mL (≈ 52.2 µM)

Q: And the “-logMIC” value (Aspergillus niger)?
A: 1.32

Q: And the MIC (Aspergillus niger)?
A: 14 µg/mL (≈ 48.7 µM)

Q: `O=C(O)c1cn(C2CC2)c2cc(N3CCNCC3)c(F)cc2c1=O` [CIPROFLOXACIN] was tested. Which “-logMIC” value (Staphylococcus aureus) did it give?
A: 3.33

Q: What about the “-logMIC” value (Bacillus subtilis) of the same compound?
A: 3.33

Q: What about the “-logMIC” value (Escherichia coli) of the same compound?
A: 3.33

Q: For `CCCNC(=O)c1ccc(OC)c(OC)c1`, which “-logMIC” value (Staphylococcus aureus) is on record?
A: 1.08

Q: What about the MIC (Staphylococcus aureus) of the same compound?
A: 19 µg/mL (≈ 85.1 µM)

Q: And the “-logMIC” value (Bacillus subtilis)?
A: 1.23

Q: And the MIC (Bacillus subtilis)?
A: 13 µg/mL (≈ 58.2 µM)

Q: And the “-logMIC” value (Escherichia coli)?
A: 1.08

Q: What about the MIC (Escherichia coli) of the same compound?
A: 19 µg/mL (≈ 85.1 µM)

Q: And the “-logMIC” value (Candida albicans)?
A: 1.25

Q: What about the MIC (Candida albicans) of the same compound?
A: 12.5 µg/mL (≈ 56 µM)

Q: What about the “-logMIC” value (Aspergillus niger) of the same compound?
A: 1.28

Q: What about the MIC (Aspergillus niger) of the same compound?
A: 12 µg/mL (≈ 53.7 µM)

Q: Which results are given for `COc1ccc(C(=O)Nc2ccccc2Cl)cc1OC`?
A: -logMIC (Staphylococcus aureus): 1.28; MIC (Staphylococcus aureus): 15 µg/mL (≈ 51.4 µM); -logMIC (Bacillus subtilis): 1.39; MIC (Bacillus subtilis): 12 µg/mL (≈ 41.1 µM); -logMIC (Escherichia coli): 1.23; MIC (Escherichia coli): 17 µg/mL (≈ 58.3 µM); -logMIC (Candida albicans): 1.34; MIC (Candida albicans): 13.5 µg/mL (≈ 46.3 µM); -logMIC (Aspergillus niger): 1.34; MIC (Aspergillus niger): 13.5 µg/mL (≈ 46.3 µM)

Q: Which “-logMIC” value (Staphylococcus aureus) does the source give for `COC(=O)c1ccc(OC)c(OC)c1` [VERATRIC ACID METHYL ESTER] here?
A: 1.04

Q: And the MIC (Staphylococcus aureus)?
A: 18 µg/mL (≈ 91.7 µM)

Q: And the “-logMIC” value (Bacillus subtilis)?
A: 1.2

Q: And the MIC (Bacillus subtilis)?
A: 12 µg/mL (≈ 61.2 µM)

Q: What about the “-logMIC” value (Escherichia coli) of the same compound?
A: 1.04

Q: And the MIC (Escherichia coli)?
A: 18 µg/mL (≈ 91.7 µM)

Q: What about the “-logMIC” value (Candida albicans) of the same compound?
A: 1.2

Q: And the MIC (Candida albicans)?
A: 12 µg/mL (≈ 61.2 µM)

Q: What about the “-logMIC” value (Aspergillus niger) of the same compound?
A: 1.15

Q: And the MIC (Aspergillus niger)?
A: 14 µg/mL (≈ 71.4 µM)

Q: What does the source list for `COc1ccc(C(=O)N(CCO)CCO)cc1OC`?
A: -logMIC (Staphylococcus aureus): 1.21; MIC (Staphylococcus aureus): 16.5 µg/mL (≈ 61.3 µM); -logMIC (Bacillus subtilis): 1.31; MIC (Bacillus subtilis): 12.5 µg/mL (≈ 46.4 µM); -logMIC (Escherichia coli): 1.21; MIC (Escherichia coli): 16.5 µg/mL (≈ 61.3 µM); -logMIC (Candida albicans): 1.31; MIC (Candida albicans): 12.5 µg/mL (≈ 46.4 µM); -logMIC (Aspergillus niger): 1.36; MIC (Aspergillus niger): 12 µg/mL (≈ 44.6 µM)

Q: With `COc1ccc(C(=O)Nc2ccc([N+](=O)[O-])cc2)cc1OC` as the compound, how does the “-logMIC” value (Staphylococcus aureus) read?
A: 1.25

Q: And the MIC (Staphylococcus aureus)?
A: 17 µg/mL (≈ 56.2 µM)

Q: And the “-logMIC” value (Bacillus subtilis)?
A: 1.41

Q: And the MIC (Bacillus subtilis)?
A: 11.5 µg/mL (≈ 38 µM)

Q: And the “-logMIC” value (Escherichia coli)?
A: 1.16

Q: And the MIC (Escherichia coli)?
A: 21 µg/mL (≈ 69.5 µM)

Q: And the “-logMIC” value (Candida albicans)?
A: 1.32

Q: And the MIC (Candida albicans)?
A: 14 µg/mL (≈ 46.3 µM)

Q: What about the “-logMIC” value (Aspergillus niger) of the same compound?
A: 1.35

Q: What about the MIC (Aspergillus niger) of the same compound?
A: 13 µg/mL (≈ 43 µM)

Q: Which “-logMIC” value (Staphylococcus aureus) does the source give for `COc1ccc(C(=O)NN)cc1OC` here?
A: 0.93

Q: And the MIC (Staphylococcus aureus)?
A: 23 µg/mL (≈ 117 µM)

Q: And the “-logMIC” value (Bacillus subtilis)?
A: 1.15

Q: What about the MIC (Bacillus subtilis) of the same compound?
A: 14 µg/mL (≈ 71.4 µM)

Q: What about the “-logMIC” value (Escherichia coli) of the same compound?
A: 0.93

Q: And the MIC (Escherichia coli)?
A: 23 µg/mL (≈ 117 µM)

Q: What about the “-logMIC” value (Candida albicans) of the same compound?
A: 1.15

Q: What about the MIC (Candida albicans) of the same compound?
A: 14 µg/mL (≈ 71.4 µM)

Q: What about the “-logMIC” value (Aspergillus niger) of the same compound?
A: 1.12

Q: And the MIC (Aspergillus niger)?
A: 15 µg/mL (≈ 76.5 µM)

Q: How did the “-logMIC” value (Candida albicans) turn out when `OC(Cn1cncn1)(Cn1cncn1)c1ccc(F)cc1F` [FLUCONAZOLE] was run?
A: 2.64

Q: And the “-logMIC” value (Aspergillus niger)?
A: 2.64
